Test results reported in ChEMBL document CHEMBL1124180, “Asymmetric synthesis and properties of the enantiomers of the antibacterial agent 7-(3-aminopyrrolidin-1-yl)-1-(2,4-difluorophenyl)-1,4-dihydro-6- fluoro-4-oxo-1,8-naphthyridine-3-carboxylic acid hydrochloride” (J Med Chem, 1988).

How the values were obtained:
[1] = Solubility in aqueous media urine, pH 6.3; format: physicochemical; settings: read-out: S
[2] = system: Veillonella parvula; assay: In vitro activity against Veillonella parvula (ATCC 10790); format: functional
Summary of the method: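 Anaerobic MICs measured by agar dilution on Wilkins-Chalgren agar.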

[3] = Solubility in aqueous media urine, pH 5.1; format: physicochemical; settings: read-out: S
[4] = system: Staphylococcus aureus; assay: In vitro activity against Staphylococcus aureus(CMX 503A); format: functional
Summary of the method: (§1)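 MIC determined by agar dilution on brain-heart infusion agar under aerobic conditions.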

[5] = system: Hoylesella loescheii; assay: In vitro activity against Bacteroides loescheii (ATCC 15930).; format: functional
Summary of the method: (§2)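 MIC determined under anaerobic conditions on Wilkins-Chalgren agar.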

[6] = system: Phocaeicola vulgatus; assay: In vitro activity against Bacteroides vulgatus(792); format: functional; summary of the method: as §2
[7] = system: Streptococcus pyogenes; assay: In vitro activity against Streptococcus pyogenes(930 CONST).; format: functional; summary of the method: as §1
[8] = system: Staphylococcus aureus; assay: In vitro activity against Staphylococcus aureus(CMX 553); format: functional; summary of the method: as §1
[9] = system: Micrococcus luteus; assay: In vitro activity against Micrococcus luteus (ATCC 9341); format: functional; summary of the method: as §1
[10] = system: Finegoldia magna; assay: In vitro activity against Peptococcus magnus (ATCC 29328); format: functional; summary of the method: as §2
[11] = system: Escherichia coli; assay: In vitro activity against Escherichia coli (KNK437); format: functional
Summary of the method: (§3)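 MIC for aerobic bacteria, measured on brain-heart infusion agar.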

[12] = system: Acinetobacter sp.; assay: In vitro activity against Acinetobacter sp.(CMX 669).; format: functional; summary of the method: as §1
[13] = Solubility in aqueous media 0.15 N sulfate, pH 5.4; format: physicochemical; settings: read-out: S
[14] = system: Escherichia coli; assay: In vitro activity against Escherichia coli (H560); format: functional; summary of the method: as §3
[15] = system: Bacteroides thetaiotaomicron; assay: In vitro activity against Bacteroides thetaiotaomicron (106); format: functional; summary of the method: as §2
[16] = system: Staphylococcus aureus; assay: In vitro activity against Staphylococcus aureus (A5177); format: functional; summary of the method: as §1
[17] = system: Pseudomonas aeruginosa; assay: In vitro activity against Pseudomonas aeruginosa (A5007).; format: functional; summary of the method: as §1
[18] = Solubility in aqueous media 0.15Nacetate, pH 6.1; format: physicochemical; settings: 0.15 N acetate, read-out: S
[19] = system: Prevotella disiens; assay: In vitro activity against Bacteroides disiens (ATCC 29426); format: functional; summary of the method: as §2
[20] = system: Escherichia coli; assay: In vitro activity against Escherichia coli (SS).; format: functional; summary of the method: as §3
[21] = system: Bacteroides fragilis; assay: In vitro activity against Bacteroides fragilis (SFM2929-1); format: functional; summary of the method: as §2
[22] = system: Pseudomonas aeruginosa; assay: In vitro activity against Pseudomonas aeruginosa (BMH10); format: functional; summary of the method: as §1
[23] = system: Staphylococcus aureus; assay: In vitro activity against Staphylococcus aureus(45 RAR2); format: functional; summary of the method: as §1
[24] = system: Clostridium perfringens; assay: In vitro activity against Clostridium perfringens (788); format: functional
Summary of the method: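 MIC for anaerobic bacteria, measured on Wilkins-Chalgren agar.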

[25] = system: Staphylococcus aureus; assay: In vitro activity against Staphylococcus aureus(CMX 686B); format: functional; summary of the method: as §1
[26] = system: Klebsiella aerogenes; assay: In vitro activity against Enterobacter aerogenes (ATCC 13048).; format: functional; summary of the method: as §1
[27] = system: Streptococcus pyogenes; assay: In vitro activity against Streptococcus pyogenes (EES61); format: functional; summary of the method: as §1
[28] = system: Bacteroides thetaiotaomicron; assay: In vitro activity against Bacteroides thetaiotaomicron (ATCC 29742); format: functional; summary of the method: as §2
[29] = Solubility in aqueous media urine, pH 5.7; format: physicochemical; settings: read-out: S
[30] = system: Bacteroides fragilis; assay: In vitro activity against Bacteroides fragilis (UC-2); format: functional; summary of the method: as §2
[31] = system: Mus musculus; assay: In vivo activity against Escherichia coli Juhl(100X LD50), when administered sc(each compound tested at 3 doses with 10 animals); format: functional
Summary of the method: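 Mice were challenged intraperitoneally with the organism. The compound was given subcutaneously as a total dose split into equal portions at 1 and 5 h post-infection. Three doses were used, with 10 animals per dose.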

[32] = system: Parvimonas micra; assay: In vitro activity against Peptostreptococcus micros (ATCC 33270); format: functional; summary of the method: as §2
[33] = system: Klebsiella pneumoniae; assay: In vitro activity against Klebsiella pneumoniae (ATCC 8045).; format: functional; summary of the method: as §1
[34] = system: Staphylococcus aureus; assay: In vitro activity against Staphylococcus aureus(45); format: functional; summary of the method: as §1
[35] = Solubility in aqueous media 0.15 N phosphate, pH 5.6; format: physicochemical; settings: read-out: S
[36] = system: Prevotella bivia; assay: In vitro activity against Bacteroides bivius(B 6140); format: functional; summary of the method: as §2
[37] = Solubility in aqueous media Ringer''s buffer, pH 7.4; format: physicochemical
[38] = system: Staphylococcus epidermidis; assay: In vitro activity against Staphylococcus epidermidis (3519); format: functional; summary of the method: as §1

## Cl.N[C@H]1CCN(c2nc3c(cc2F)c(=O)c(C(=O)O)cn3-c2ccc(F)cc2F)C1
[1]
  solubility: 20.7 µg/mL
[2]
  MIC: 0.25 µg/mL
[3]
  solubility: 32.4 µg/mL
[4]
  MIC: 0.05 µg/mL
[5]
  MIC: 1 µg/mL
[6]
  MIC: 0.5 µg/mL
[7]
  MIC: 0.1 µg/mL
[8]
  MIC: 0.05 µg/mL
[9]
  MIC: 0.78 µg/mL
[10]
  MIC: 0.06 µg/mL
[11]
  MIC: 0.1 µg/mL
[12]
  MIC: 0.05 µg/mL
[13]
  solubility: 8.7 µg/mL
[14]
  MIC: 0.01 µg/mL
[15]
  MIC: 0.5 µg/mL
[16]
  MIC: 0.05 µg/mL
[17]
  MIC: 0.1 µg/mL
[18]
  solubility: 4.1 µg/mL
[19]
  MIC: 1 µg/mL
[20]
  MIC: 0.002 µg/mL
[21]
  MIC: 0.25 µg/mL
[22]
  MIC: 0.05 µg/mL
[23]
  MIC: 0.05 µg/mL
[24]
  MIC: 0.12 µg/mL
[25]
  MIC: 0.05 µg/mL
[26]
  MIC: 0.05 µg/mL
[27]
  MIC: 0.1 µg/mL
[28]
  MIC: 0.5 µg/mL
[29]
  solubility: 27.5 µg/mL
[30]
  MIC: 0.25 µg/mL
[31]
  ED50: 0.2 mg/kg
[32]
  MIC: 0.06 µg/mL
[33]
  MIC: 0.01 µg/mL
[34]
  MIC: 0.1 µg/mL
[35]
  solubility: 4.3 µg/mL
[36]
  MIC: 0.5 µg/mL
[37]
  solubility: 13 µg/mL
[38]
  MIC: 0.05 µg/mL
